This is an account of results in ChEMBL document CHEMBL1123419, “Synthesis and antiviral activity of sulfonamidobenzophenone oximes and sulfonamidobenzamides” (1986).

SMILES strings stand for the structures. Values after ≈ are worked out from the molar mass of the structure shown.

Assay [1] concerns HeLa. Put plainly: Antiviral activity was measured against Hela cells injected with rhinovirus 19. Format: functional, Homo sapiens. An outline of the steps:
(§1)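 Rhinovirus spectrum in Hela cells: infected cultures were kept 3 days at 33 °C, stained with crystal violet and examined microscopically for cytopathic effect. The end point was 50% inhibition.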

Assay [2] has as its system CV-1. Put plainly: Compound was evaluated for its failure of virucidal activity in poliovirus infected CV-1 cells at 0.5 ug/mL. virus titer 6.6*10e7 PFU/mL. Format: functional, Cercopithecidae.
Assay [3] has as its system Enterovirus. Kind of assay: Antiviral activity against rhinovirus 1A using plaque-inhibition assay. Conditions: read-out: ED50 (the source's name). Format: functional. An outline of the steps: (§2)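 Plaque reduction: confluent monolayers were infected with 100-200 PFU. Hela (Ohio) cells were used for rhinoviruses 10 and 1A and coxsackieviruses B4 and A9, CV-1 for poliovirus type 1 Mahoney, and LLC-MK2 for enterovirus 70. Cells were overlaid with 2.0% agar in MEM plus 4% FBS containing serial compound concentrations. Incubation was 37 °C for polio/coxsackie and 33 °C for rhino/enterovirus, with a neutral red (0.004%) second overlay. ED50 was taken from the dose-response curve.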

Assay [4] has as its system HeLa. Kind of assay: Antiviral activity was measured against Hela cells injected with rhinovirus 1A. Format: functional, Homo sapiens. The method, boiled down: as §1
Assay [5] relates to HeLa. Kind of assay: Antiviral activity was measured against Hela cells injected with rhinovirus 26. Format: functional, Homo sapiens. The method, boiled down: as §1
Assay [6] deals with CV-1. Put plainly: Compound was evaluated for its failure of virucidal activity in poliovirus infected CV-1 cells at 5 ug/mL. virus titer 7.1*10e7 PFU/mL. Format: functional, Cercopithecidae.
Assay [7] relates to HeLa. Kind of assay: Antiviral activity was measured against Hela cells injected with rhinovirus 10. Format: functional, Homo sapiens. The method, boiled down: as §1
Assay [8] relates to HeLa. Put plainly: Antiviral activity was measured against Hela cells injected with coxsackie virus type A9. Format: functional, Homo sapiens. The method, boiled down: as §2
Assay [9] concerns HeLa. Put plainly: Antiviral activity was measured against Hela cells injected with coxsackie virus type B4. Format: functional, Homo sapiens. The method, boiled down: as §2
Assay [10] relates to CV-1. Put plainly: Chemotherapeutic index in CV-1 cells (chemotherapeutic index=50% cytotoxic dose/50% effective dose). Format: functional, Cercopithecidae. The method, boiled down: (§3)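 Index = 50% cytotoxic dose / 50% plaque-inhibition dose. For cytotoxicity, 200 cells/mL in suspension were mixed with 10% FBS MEM carrying serial compound dilutions and incubated 7 days at 37 °C under 5% CO2. Colonies were stained with 1% crystal violet and counted, and the 50% cytotoxic dose was read from the dose-response curve.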

The subject of assay [11] is CV-1. Put plainly: Compound was evaluated for its failure of virucidal activity in poliovirus infected CV-1 cells at 50 ug/mL. virus titer 7.4*10e7 PFU/mL. Format: functional, Cercopithecidae.
In assay [12] the test system is Poliovirus 1. Kind of assay: microbe, parasite or virus in culture. Format: functional. Conditions: Enterovirus C; read-out: ED50 (the source's name).
Assay [13] concerns CV-1. Put plainly: Compound was evaluated for its failure of virucidal activity in poliovirus infected CV-1 cells at 5 ug/mL. virus titer 7.6*10e7 PFU/mL. Format: functional, Cercopithecidae.
Assay [14] relates to CV-1. Kind of assay: Effect on time of addiction in poliovirus infected CV-1 cells treated with 1 ug/mL of compound at 0 h. virus titer 4.8*10e8. Format: functional, Cercopithecidae.
In assay [15] the test system is CV-1. Kind of assay: Effect on time of addiction in poliovirus infected CV-1 cells treated with 1 ug/mL of compound at 1 h. virus titer 3.6*10e8. Format: functional, Cercopithecidae.
In assay [16] the test system is CV-1. Kind of assay: Effect on time of addiction in poliovirus infected CV-1 cells treated with 1 ug/mL of compound at 2 h. virus titer 5.0*10e8. Format: functional, Cercopithecidae.
For assay [17], the system named is CV-1. Kind of assay: Compound was evaluated for its failure of virucidal activity in poliovirus infected CV-1 cells at 0.5 ug/mL. virus titer 6.4*10e7 PFU/mL. Format: functional, Cercopithecidae.
Assay [18] relates to CV-1. Put plainly: Effect on time of addiction in poliovirus infected CV-1 cells treated with 1 ug/mL of compound at 3 h. virus titer 1.6*10e9. Format: functional, Cercopithecidae.
The test system of assay [19] is LLC-MK2. Kind of assay: Antiviral activity was measured against LLC-MK2 cells injected with enterovirus 70. Format: functional, Cercopithecidae. An outline of the steps: as §2
In assay [20] the test system is CV-1. Kind of assay: Effect on time of addiction in poliovirus infected CV-1 cells treated with 1 ug/mL of compound at 4 h. virus titer 3.1*10e9. Format: functional, Cercopithecidae.
Assay [21] deals with CV-1. Kind of assay: Effect on time of addiction in poliovirus infected CV-1 cells treated with 1 ug/mL of compound at 5 h. virus titer 4.3*10e9. Format: functional, Cercopithecidae.
Assay [22] deals with Enterovirus. Put plainly: Antiviral activity against rhinovirus 10 using plaque-inhibition assay. Format: functional. Conditions: read-out: ED50 (the source's name). An outline of the steps:
as §2

Assay [23] relates to CV-1. Put plainly: Compound was evaluated for chemotherapeutic index in CV-1 cells (chemotherapeutic index=50% cytotoxic dose/50% effective dose). Format: functional, Cercopithecidae. The method, boiled down:
as §3

Consider `CN(C)S(=O)(=O)Nc1ccc(C(=O)Nc2ccc(Br)cc2)cc1`, for which the ED50 in assay [1] amounted to 0.6 µg/mL (≈ 1.51 µM); in [4], 0.68 µg/mL (≈ 1.71 µM); in [5], 0.68 µg/mL (≈ 1.71 µM); in assay [7], 0.42 µg/mL (≈ 1.05 µM); in assay [8], 5.2 µg/mL (≈ 13.1 µM); in assay [9] it was 4 µg/mL (≈ 10 µM). Further, the values for the Inhibition in assay [2], in assay [6] and in assay [11] were 12%, 0% and 0%, respectively. Moreover, the EC50 in assay [3] was 0.26 µg/mL (≈ 0.653 µM); in [12], 0.3 µg/mL (≈ 0.753 µM). In assay [10], this compound had a Chemotherapeutic index of 600.

With `CN(C)S(=O)(=O)Nc1ccc(C(=O)NCCCCc2ccccc2)cc1`, the ED50 in assay [1] is 0.12 µg/mL (≈ 0.32 µM); in assay [4] it was 0.12 µg/mL (≈ 0.32 µM); in assay [5] it was 0.13 µg/mL (≈ 0.346 µM); in assay [7], 0.09 µg/mL (≈ 0.24 µM); in assay [8] it was 0.4 µg/mL (≈ 1.07 µM); in assay [19] it was 0.7 µg/mL (≈ 1.86 µM). For the same compound, the ED50 in assay [9] was 0.42 µg/mL (≈ 1.12 µM). Besides, the Inhibition (usually the change of the read-out against control, counted positive when it falls) in assay [13] is recorded as 3%; in [14], 88.3%; in [15], 91.2%; in assay [16] it was 87.8%; in assay [17], 10%; in assay [18] it was 61%. Also, the Inhibition in assay [11] came out at 0%; in [20], 24.4%; in assay [21] it was 0%. The EC50 in assay [3] stood at 0.13 µg/mL (≈ 0.346 µM); in [12] it was 0.09 µg/mL (≈ 0.24 µM). The same compound had a Chemotherapeutic index in assay [10] of 18.

For the compound `COc1ccc(/C(=N\O)c2cccc(NS(=O)(=O)N(C)C)c2)cc1`, the ED50 came to 0.44 µg/mL (≈ 1.26 µM) in assay [1]; 0.29 µg/mL (≈ 0.83 µM) in assay [4]; 0.26 µg/mL (≈ 0.744 µM) in assay [7]; 0.75 µg/mL (≈ 2.15 µM) in [19]; 0.64 µg/mL (≈ 1.83 µM) in assay [9]. In addition, the EC50 in assay [22] was 0.29 µg/mL (≈ 0.83 µM); in [12], 0.26 µg/mL (≈ 0.744 µM). Further, the Chemotherapeutic index in assay [10] was 56.

On to `CN(C)S(=O)(=O)Nc1cccc(/C(=N/O)c2cccc(N)c2)c1`, for which the Chemotherapeutic index in assay [23] stood at 66. Besides, the EC50 in assay [12] was determined as 0.7 µg/mL (≈ 2.09 µM).

In the case of `CC(C)Cc1ccc(NC(=O)c2ccc(NS(=O)(=O)N(C)C)cc2)cc1`, the EC50 in assay [3] was found to be 0.13 µg/mL (≈ 0.346 µM); in assay [12], 0.16 µg/mL (≈ 0.426 µM). In assay [10], this compound had a Chemotherapeutic index of 7.

For `CN(C)S(=O)(=O)Nc1ccc(C(=O)Nc2ccc(I)cc2)cc1`, the EC50 in [3] and in [12] was 0.3 µg/mL (≈ 0.674 µM) in each case. In addition, the Chemotherapeutic index in assay [10] turned out to be 5.

With `CCc1ccc(NC(=O)c2ccc(NS(=O)(=O)N(C)C)cc2)cc1`, the EC50 in [3] amounted to 0.2 µg/mL (≈ 0.576 µM); in assay [12], 0.36 µg/mL (≈ 1.04 µM). The compound also gave a Chemotherapeutic index in [10] of 10.
